Target: DNA-(apurinic or apyrimidinic site) endonuclease (Homo sapiens, UniProt P27695)
Test: Inhibition of full length human APE1 assessed as reduction in endonuclease activity by measuring DNA cleavage of abasic sites using 6-FAM labelled two annealed oligonucleotides as AP site mimic substrate by fluorescence-based assay
Procedure, shortened: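 Purified full-length APE1 (0.25-1.25 nM) added at once to 50 nM annealed duplex: 5'-6-FAM-labelled AP-site-mimic strand paired with a quencher-labelled strand. Buffer 50 mM Tris, 1 mM MgCl2, 50 mM NaCl, pH 7.5. Compound in triplicate, 10-point 1:2 dilution from 100 μM. Fluorescence from cleavage read kinetically at five 1-min intervals. Reaction rate compared with DMSO vehicle.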

DNA-(apurinic or apyrimidinic site) endonuclease, sequence (P27695 whole entry): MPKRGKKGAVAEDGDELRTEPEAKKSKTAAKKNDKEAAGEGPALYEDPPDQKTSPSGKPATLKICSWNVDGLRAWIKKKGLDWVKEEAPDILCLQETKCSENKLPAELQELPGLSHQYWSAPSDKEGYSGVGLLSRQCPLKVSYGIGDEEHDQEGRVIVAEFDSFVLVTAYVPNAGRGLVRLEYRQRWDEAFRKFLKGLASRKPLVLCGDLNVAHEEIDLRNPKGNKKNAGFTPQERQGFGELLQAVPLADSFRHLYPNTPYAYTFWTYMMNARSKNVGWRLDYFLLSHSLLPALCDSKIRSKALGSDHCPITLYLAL

Row | IC50 [µM] | SMILES
1 | 5.4 | Cc1ccc(S(=O)(=O)n2cccc2[C@@H]2NC(=O)[C@H](Cc3c[nH]c4ccccc34)NC(=O)C(Oc3ccccc3)CCOC(=O)C/C=C/[C@@H]2C)cc1 (some centres not stated)
2 | 1.2 | Cc1ccc(S(=O)(=O)n2cccc2[C@@H]2NC(=O)[C@H](Cc3c[nH]c4ccccc34)NC(=O)C(c3ccccc3)CCOC(=O)C/C=C/[C@@H]2C)cc1 (some centres not stated)
